# According to ChEMBL document CHEMBL2046349, “Synthesis of pacidamycin analogues via an Ugi-multicomponent reaction” (Bioorg Med Chem Lett, 2012):
# How the values were obtained:
# [1] = system: Pseudomonas aeruginosa; assay: Antimicrobial activity against Pseudomonas aeruginosa PAO1 incubated at 35 degC for 20 hrs by microdilution broth method; type: functional; conditions: PAO1, 20 h
# Summary of the method: (§1)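 Broth microdilution per NCCLS in cation-adjusted Mueller-Hinton broth. Each compound serially diluted two-fold, and each […] inoculated at 5×10^4 CFU per 0.1 mL well. Plates incubated 35 °C for 20 h, then MIC scored.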
# [2] = molecular target: T1, Phospho-N-acetylmuramoyl-pentapeptide-transferase (Staphylococcus aureus, UniProt P0C1R8); assay: Inhibition of Staphylococcus aureus MraY using UDP-MurNAc-dansylpentapeptide substrate assessed as formation of dansylated lipid I incubated for 3 to 4 hrs by fluorometric assay
# T1 sequence (P0C1R8 whole entry): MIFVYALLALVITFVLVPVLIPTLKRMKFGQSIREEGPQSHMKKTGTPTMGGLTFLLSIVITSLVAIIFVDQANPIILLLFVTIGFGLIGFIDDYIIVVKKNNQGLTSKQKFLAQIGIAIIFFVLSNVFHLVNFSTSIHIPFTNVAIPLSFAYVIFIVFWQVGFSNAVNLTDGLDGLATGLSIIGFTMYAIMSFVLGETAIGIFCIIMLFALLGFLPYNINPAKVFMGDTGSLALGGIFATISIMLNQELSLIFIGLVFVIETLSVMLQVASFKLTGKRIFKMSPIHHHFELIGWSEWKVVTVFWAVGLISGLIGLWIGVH
# Summary of the method: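 Purified S. aureus MraY with UDP-MurNAc-dansylpentapeptide as substrate. Dansylated lipid I formation followed as fluorescence enhancement at ex 355 nm / em 535 nm. IC50 reported.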
# [3] = system: Pseudomonas aeruginosa; assay: Antimicrobial activity against Pseudomonas aeruginosa YYI65 (deltamexB) incubated at 35 degC for 20 hrs by microdilution broth method; type: functional; conditions: YYI65, 20 h; summary of the method: as §1
# [4] = system: Pseudomonas aeruginosa; assay: Antimicrobial activity against Pseudomonas aeruginosa SR 27156 incubated at 35 degC for 20 hrs by microdilution broth method; type: functional; conditions: SR 27156, 20 h; summary of the method: as §1
# [5] = system: Pseudomonas aeruginosa; assay: Antimicrobial activity against Pseudomonas aeruginosa ATCC 25619 incubated at 35 degC for 20 hrs by microdilution broth method; type: functional; conditions: ATCC 25619, 20 h; summary of the method: as §1
SMILES,MIC [1],IC50 [2],MIC [3],MIC [4],MIC [5]
C[C@H](N)C(=O)N(C)[C@@H](C)[C@H](NC(=O)[C@H](C)NC(=O)N[C@@H](Cc1c[nH]c2ccccc12)C(=O)O)C(=O)N/C=C1\O[C@@H](n2ccc(=O)[nH]c2=O)[C@H](O)[C@@H]1O,32 µg/mL,42 nM,8 µg/mL,16 µg/mL,16 µg/mL
C[C@H](N)C(=O)N(C)[C@@H](C)[C@@H](NC(=O)[C@H](C)NC(=O)N[C@@H](Cc1c[nH]c2ccccc12)C(=O)O)C(=O)N/C=C1\O[C@@H](n2ccc(=O)[nH]c2=O)[C@H](O)[C@@H]1O,> 32 µg/mL,4000 nM,> 32 µg/mL,> 32 µg/mL,> 32 µg/mL
C[C@H](NC(=O)N[C@@H](Cc1c[nH]c2ccccc12)C(=O)O)C(=O)N[C@H](C(=O)N/C=C1\O[C@@H](n2ccc(=O)[nH]c2=O)[C@H](O)[C@@H]1O)[C@H](C)N(C)C(=O)[C@H](Cc1ccc(O)cc1)NC(=O)CN,> 32 µg/mL,4000 nM,> 32 µg/mL,> 32 µg/mL,> 32 µg/mL
C[C@H](N)C(=O)N(C)[C@@H](C)[C@H](NC(=O)[C@H](C)NC(=O)N[C@@H](Cc1c[nH]c2ccccc12)C(=O)O)C(=O)N/C=C1/C[C@@H](O)[C@H](n2ccc(=O)[nH]c2=O)O1 [PACIDAMYCIN D],64 µg/mL,22 nM,16 µg/mL,16 µg/mL,16 µg/mL

# Other lines, results leading:
MIC [1],IC50 [2],MIC [3],MIC [4],MIC [5],SMILES
> 32 µg/mL,22 nM,16 µg/mL,16 µg/mL,32 µg/mL,C[C@H](NC(=O)N[C@@H](Cc1c[nH]c2ccccc12)C(=O)O)C(=O)N[C@H](C(=O)N/C=C1\O[C@@H](n2ccc(=O)[nH]c2=O)[C@H](O)[C@@H]1O)[C@H](C)N(C)C(=O)[C@H](Cc1cccc(O)c1)NC(=O)CN
> 32 µg/mL,65 nM,> 32 µg/mL,> 32 µg/mL,> 32 µg/mL,C[C@H](NC(=O)N[C@@H](Cc1c[nH]c2ccccc12)C(=O)O)C(=O)N[C@H](C(=O)N/C=C1\O[C@@H](n2ccc(=O)[nH]c2=O)[C@H](O)[C@@H]1O)[C@H](C)N(C)C(=O)CN
> 32 µg/mL,650 nM,> 32 µg/mL,> 32 µg/mL,> 32 µg/mL,C[C@H](NC(=O)N[C@@H](Cc1c[nH]c2ccccc12)C(=O)O)C(=O)N[C@@H](C(=O)N/C=C1\O[C@@H](n2ccc(=O)[nH]c2=O)[C@H](O)[C@@H]1O)[C@H](C)N(C)C(=O)[C@H](Cc1cccc(O)c1)NC(=O)CN
> 32 µg/mL,8900 nM,> 32 µg/mL,> 32 µg/mL,> 32 µg/mL,C[C@H](NC(=O)N[C@@H](Cc1c[nH]c2ccccc12)C(=O)O)C(=O)N[C@@H](C(=O)N/C=C1\O[C@@H](n2ccc(=O)[nH]c2=O)[C@H](O)[C@@H]1O)[C@H](C)N(C)C(=O)[C@@H](Cc1cccc(O)c1)NC(=O)CN
